Measured values from different studies.
Compare with care: the assays were run in different laboratories. In brackets after ≈: the same amount, converted by molar mass.

C#CCON=C1C=CC(=C(C#N)c2ccccc2)C=C1  MFC (Pichia kudriavzevii; microbial killing, broth dilution; ATCC14243; 48 h): 64 µg/mL (≈ 246 µM)
O=C(Nc1cccc(F)c1)c1ccc(COC(Cn2ccnc2)c2ccc(Cl)cc2Cl)cc1 (centres unmarked)  MIC80 (Pichia kudriavzevii; microbial growth, broth dilution): 0.25 µg/mL (≈ 0.516 µM)
Cc1nnc(-c2ccc3ccn(CC(=O)Nc4ccccc4Cl)c3c2)o1  EC50 (Plasmodium knowlesi; parasite growth, SYBR Green; 30 h, blood stage): 431 nM
CCn1c(=O)c(-c2cc[nH]n2)cc2c(C)nc(N)nc21  IC50 (Enterovirus A; viral replication, inhibitor, qPCR; RD, EV71): 158 nM
CC(=O)ON=C1C=CC(=C(C#N)c2ccccc2)C=C1  MFC (Pichia kudriavzevii; microbial killing, broth dilution; ATCC14243; 48 h): 16 µg/mL (≈ 60.5 µM)
CC1=C(Cn2cc(CO)nn2)C(=O)c2ccccc2C1=O  IC50 (Schistosoma mansoni; parasite growth; 72 h, larva): 1050 nM
O=C(Nc1ccc(Br)cc1)c1ccc(COC(Cn2ccnc2)c2ccc(Cl)cc2Cl)cc1 (centres unmarked)  MIC80 (Pichia kudriavzevii; microbial growth, broth dilution): 0.06 µg/mL (≈ 0.11 µM)
CC(C)c1ccc(/C=C2\N=C(SCC(=O)O)N(c3ccccc3)C2=O)cc1  MIC (Fusarium solani; microbial growth, broth dilution): 12 µg/mL (≈ 31.5 µM)
CC1=C(Cn2cc(CN3CCN(C(=O)OC(C)(C)C)CC3)nn2)C(=O)c2ccccc2C1=O  IC50 (Schistosoma mansoni; parasite growth; 72 h, larva): 1500 nM
N#CC(=C1C=CC(=NOC(=O)OCc2ccccc2)C=C1)c1ccccc1  MFC (Pichia kudriavzevii; microbial killing, broth dilution; ATCC14243; 48 h): 256 µg/mL (≈ 718 µM)
CC1=C(Cn2cc(CN3CCNCC3)nn2)C(=O)c2ccccc2C1=O  IC50 (Schistosoma mansoni; parasite growth; 72 h, larva): 930 nM
C#CCOC(=O)ON=C1C=CC(=C(C#N)c2ccccc2)C=C1  MFC (Pichia kudriavzevii; microbial killing, broth dilution; ATCC14243; 48 h): 32 µg/mL (≈ 105 µM)
COc1ccc(NC(=O)c2ccc(COC(Cn3ccnc3)c3ccc(Cl)cc3Cl)cc2)cc1 (centres unmarked)  MIC80 (Pichia kudriavzevii; microbial growth, broth dilution): 0.125 µg/mL (≈ 0.252 µM)
CC1=C(Cc2cn(CCO)nn2)C(=O)c2ccccc2C1=O  IC50 (Schistosoma mansoni; parasite growth; 72 h, larva): 1440 nM
C=CC(=O)ON=C1C=CC(=C(C#N)c2ccccc2)C=C1  MFC (Pichia kudriavzevii; microbial killing, broth dilution; ATCC14243; 48 h): 16 µg/mL (≈ 57.9 µM)
Cc1ccc(NC(=O)c2ccc(COC(Cn3ccnc3)c3ccc(Cl)cc3Cl)cc2)cc1 (centres unmarked)  MIC80 (Pichia kudriavzevii; microbial growth, broth dilution): 0.125 µg/mL (≈ 0.26 µM)
CC1=C(Cc2cn(CCN3CCNCC3)nn2)C(=O)c2ccccc2C1=O  IC50 (Schistosoma mansoni; parasite growth; 72 h, larva): 1670 nM
O=C(Nc1ccc(F)cc1F)c1ccc(COC(Cn2ccnc2)c2ccc(Cl)cc2Cl)cc1 (centres unmarked)  MIC80 (Pichia kudriavzevii; microbial growth, broth dilution): 0.03 µg/mL (≈ 0.0597 µM)
CC1=C(Cn2cncn2)C(=O)c2ccccc2C1=O  IC50 (Schistosoma mansoni; parasite growth; 72 h, larva): 900 nM
O=C(Nc1cccc2ccccc12)c1ccc(COC(Cn2ccnc2)c2ccc(Cl)cc2Cl)cc1 (centres unmarked)  MIC80 (Pichia kudriavzevii; microbial growth, broth dilution): 16 µg/mL (≈ 31 µM)
CC1=C(Cn2ccnc2[N+](=O)[O-])C(=O)c2ccccc2C1=O  IC50 (Schistosoma mansoni; parasite growth; 72 h, larva): 1030 nM
O=C(Nc1ccc(F)cc1)c1ccc(COC(Cn2ccnc2)c2ccc(Cl)cc2Cl)cc1 (centres unmarked)  MIC80 (Pichia kudriavzevii; microbial growth, broth dilution): 0.06 µg/mL (≈ 0.124 µM)
CCON=C1C=CC(=C(C#N)c2ccccc2)C=C1  MIC (Pichia kudriavzevii; microbial growth, broth dilution; ATCC14243; 48 h): 256 µg/mL (≈ 1020 µM)
